Source: ChEMBL document CHEMBL3856218, “Polycyclic Polyprenylated Acylphloroglucinol Congeners from Hypericum scabrum” (J Nat Prod, 2016)

Assays:
[1] = Cytotoxicity against human Bel7402 cells at 10^-5 M by MTT assay relative to control; type: functional; conditions: Bel-7402
[2] = Cytotoxicity against human HCT8 cells at 10^-5 M by MTT assay relative to control; type: functional; conditions: HCT-8
[3] = Cytotoxicity against human A549 cells at 10^-5 M by MTT assay relative to control; type: functional
[4] = Neuroprotective activity against glutamate-induced toxicity in human SK-N-SH cells assessed as cell viability at 10 uM after 24 hrs by MTT assay (reference value: 61.9 +/- 0.9%); type: functional; conditions: read-out: Activity
[5] = Hepatoprotective activity in human HepG2 cells assessed as inhibition of paracetamol-induced cell damage at 10 uM preincubated for 1 hr followed by paracetamol addition measured after 24 hrs by MTT assay relative to control; type: functional
Summary of the method: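 HepG2 cells damaged with paracetamol, test agents at 10 μM, with bicyclol (10 μM) as the positive control. Viability was read by MTT colorimetric assay and expressed as % of normal, and inhibition as % of paracetamol control. Values are mean ± SD, n = 3 (normal and control wells n = 6).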

[6] = Inhibition of glutamate transporter (unknown origin) assessed as suppression of synaptosomal uptake of L-glutamate; design: species or system Homo sapiens
[7] = Inhibition of GABA transporter (unknown origin) assessed as suppression of synaptosomal uptake of GABA; design: species or system Homo sapiens
[8] = biological target: Sodium-dependent noradrenaline transporter (Homo sapiens, UniProt P23975); experiment: Inhibition of norepinephrine transporter (unknown origin) assessed as suppression of synaptosomal uptake of norepinephrine
[9] = biological target: Sodium-dependent dopamine transporter (Homo sapiens, UniProt Q01959); experiment: Inhibition of dopamine transporter (unknown origin) assessed as suppression of synaptosomal uptake of dopamine
[10] = biological target: Sodium-dependent serotonin transporter (Homo sapiens, UniProt P31645); experiment: Inhibition of serotonin transporter (unknown origin) assessed as suppression of synaptosomal uptake of serotonin
Sequence of Sodium-dependent serotonin transporter (P31645 whole entry): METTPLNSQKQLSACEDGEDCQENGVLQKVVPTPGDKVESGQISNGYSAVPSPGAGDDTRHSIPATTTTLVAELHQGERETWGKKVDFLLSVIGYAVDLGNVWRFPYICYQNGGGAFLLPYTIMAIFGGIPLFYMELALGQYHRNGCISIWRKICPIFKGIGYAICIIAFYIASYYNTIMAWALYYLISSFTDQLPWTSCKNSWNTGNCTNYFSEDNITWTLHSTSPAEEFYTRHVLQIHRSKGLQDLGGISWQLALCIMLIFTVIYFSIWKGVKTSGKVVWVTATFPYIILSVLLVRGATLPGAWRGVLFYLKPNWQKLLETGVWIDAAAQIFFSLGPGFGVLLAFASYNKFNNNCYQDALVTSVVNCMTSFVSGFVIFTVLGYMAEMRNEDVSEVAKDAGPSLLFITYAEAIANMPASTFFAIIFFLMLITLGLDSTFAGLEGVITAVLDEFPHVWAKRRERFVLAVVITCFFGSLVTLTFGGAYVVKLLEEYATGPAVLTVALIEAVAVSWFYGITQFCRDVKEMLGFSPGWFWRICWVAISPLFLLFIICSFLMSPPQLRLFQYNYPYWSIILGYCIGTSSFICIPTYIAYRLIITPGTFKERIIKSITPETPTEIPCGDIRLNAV

Sequence of Sodium-dependent dopamine transporter (Q01959 whole entry): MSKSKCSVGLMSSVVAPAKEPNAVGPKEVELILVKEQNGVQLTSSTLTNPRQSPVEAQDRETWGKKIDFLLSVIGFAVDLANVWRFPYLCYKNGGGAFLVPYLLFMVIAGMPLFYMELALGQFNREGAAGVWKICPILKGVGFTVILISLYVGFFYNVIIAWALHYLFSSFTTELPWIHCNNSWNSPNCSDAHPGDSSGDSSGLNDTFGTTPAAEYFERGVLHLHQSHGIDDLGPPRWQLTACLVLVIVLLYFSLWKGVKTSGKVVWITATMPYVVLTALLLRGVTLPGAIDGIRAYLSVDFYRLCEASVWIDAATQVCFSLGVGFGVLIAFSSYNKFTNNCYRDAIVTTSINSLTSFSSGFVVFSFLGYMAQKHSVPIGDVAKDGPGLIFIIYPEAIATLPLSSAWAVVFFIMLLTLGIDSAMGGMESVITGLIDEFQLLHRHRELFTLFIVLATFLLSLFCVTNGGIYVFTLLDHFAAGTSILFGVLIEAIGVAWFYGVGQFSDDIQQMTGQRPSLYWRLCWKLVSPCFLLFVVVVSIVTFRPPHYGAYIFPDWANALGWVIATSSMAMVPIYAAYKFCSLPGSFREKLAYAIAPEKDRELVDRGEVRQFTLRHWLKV
Sequence of Sodium-dependent noradrenaline transporter (P23975 whole entry): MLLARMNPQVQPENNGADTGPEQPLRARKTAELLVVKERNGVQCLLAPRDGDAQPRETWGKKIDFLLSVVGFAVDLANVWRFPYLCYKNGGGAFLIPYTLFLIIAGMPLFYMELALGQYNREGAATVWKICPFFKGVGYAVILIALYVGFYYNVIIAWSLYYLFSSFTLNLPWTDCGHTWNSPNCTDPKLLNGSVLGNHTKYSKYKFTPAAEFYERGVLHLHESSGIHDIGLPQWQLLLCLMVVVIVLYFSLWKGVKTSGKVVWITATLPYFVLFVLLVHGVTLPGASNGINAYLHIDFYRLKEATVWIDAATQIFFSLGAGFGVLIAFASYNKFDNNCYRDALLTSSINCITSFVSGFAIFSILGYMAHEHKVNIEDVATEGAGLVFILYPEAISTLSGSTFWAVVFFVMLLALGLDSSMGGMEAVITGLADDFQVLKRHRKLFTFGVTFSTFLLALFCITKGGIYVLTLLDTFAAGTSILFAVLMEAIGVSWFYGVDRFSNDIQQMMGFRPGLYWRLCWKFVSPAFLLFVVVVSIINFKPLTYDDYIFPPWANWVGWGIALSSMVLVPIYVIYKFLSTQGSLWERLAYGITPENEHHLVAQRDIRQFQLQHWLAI

Row | SMILES | inhibition at 10 µM [1] [%] | inhibition at 10 µM [2] [%] | inhibition at 10 µM [3] [%] | viability at 10 µM [4] [%] | inhibition at 10 µM [5] [%] | further results
1 | CC(C)=CCC1=C2O[C@@H](C(C)(C)OO)C[C@@]23C[C@H](CC=C(C)C)C(C)(C)[C@@](C(=O)c2ccccc2)(C1=O)C3=O | 18.4 | -32.2 | 14.6 | – | – | –
2 | CC(C)=CC[C@@]12C[C@H]3[C@@H](C=C(C)C)[C@@](C(=O)c4ccccc4)(C1=O)C(=O)[C@@](CC=C(C)C)(C2=O)C3(C)C [HYPERIBONE K] | – | – | – | 73.1 | 49 | –
3 | CC(C)=CCC[C@]1(C)[C@@H](CC=C(C)C)CC2(CC=C(C)C)C(=O)[C@@]3(CC=C(C)C)O[C@]2(O)[C@]1(C(=O)C(C)C)C3=O (some centres not stated) | – | – | – | – | 14 | –
4 | C=C(C)[C@@H]1C[C@@]23C[C@@H](CC=C(C)C)C(C)(C)[C@@](CC=C(C)C)(C(=O)C(C(=O)c4ccccc4)=C2O1)C3=O | -0.2 | -29.7 | 6.64 | 73.1 | – | –
5 | CC(C)=CC[C@H]1CC(C)=C2OC(C)(C)[C@@H]3CC[C@@]1(C)[C@]23C(=O)C(C)C | – | – | – | – | 15.9 | –
6 | CC(C)=CC[C@H]1C[C@@]2(C)C(=O)[C@](C(=O)C(C)C)(C(=O)C3=C2O[C@H](C(C)(C)O)C3)[C@]1(C)CCCC(C)C | – | – | – | 71.6 | – | –
7 | CC(C)=CCC[C@]1(C)[C@@H](CC=C(C)C)CC2(C)C(=O)[C@@]3(CC=C(C)C)O[C@]2(O)[C@]1(C(=O)C(C)C)C3=O (some centres not stated) | – | – | – | – | 25.8 | –
8 | CC(C)=CCC[C@]1(C)[C@@H](CC=C(C)C)C[C@]2(CC=C(C)C)C(=O)C(CC=C(C)C)=C(O)[C@@]1(C(=O)C(C)C)C2=O | – | – | – | – | – | IC50 [6]: 2 µM; IC50 [7]: 2 µM; IC50 [8]: 2 µM; IC50 [9]: 2 µM
9 | CC(C)=CC[C@H]1C[C@@]2(C)C(=O)[C@](C(=O)c3ccccc3)(C(=O)C3=C2O[C@H](C(C)(C)O)C3)[C@]1(C)CCCC(C)C | – | – | – | 83 | – | –
10 | CC(C)=CC[C@H]1C[C@]2(C)C(=O)C3=C(O[C@H](C(C)(C)O)C3)[C@@](C(=O)C(C)C)(C2=O)[C@]1(C)CCCC(C)C | – | – | – | 75.4 | – | –
11 | CC[C@@H](C)C(=O)[C@]12C(=O)[C@]3(C)C[C@H](CC=C(C)C)[C@@]1(C)CC[C@H](C(C)(C)O)OC2=C(CC=C(C)C)C3=O | 8.64 | -41.2 | 8.65 | 70.8 | 24.9 | –
12 | CC(C)=CC[C@H]1C[C@]2(CC=C(C)C)C(=O)C(C(=O)c3ccccc3)=C3O[C@H](C(C)(C)O)C[C@]3(C2=O)C1(C)C | 1.05 | 3.04 | 10.7 | 73.5 | – | –
13 | CC(C)=CC[C@H]1C[C@@]2(C)C(=O)[C@](C(=O)C(C)C)(C(=O)C3=C2O[C@@H](C(C)(C)O)C3)[C@]1(C)CCCC(C)C | – | – | – | – | 23.3 | –
14 | CC(C)=CCC1=C2OCC[C@@]23C[C@H](CC=C(C)C)C(C)(C)[C@@](C(=O)c2ccccc2)(C1=O)C3=O | -1.32 | 14.4 | 1.46 | – | – | –
15 | CC(C)=CC[C@H]1C[C@@]2(CC=C(C)C)C(=O)[C@](C(=O)c3ccccc3)(C(=O)C3=C2O[C@@H](C(C)(C)O)C3)[C@]1(C)CCCC(C)C | – | – | – | – | 10.3 | –
16 | CC[C@H](C)C(=O)C12C(=O)[C@]3(CC=C(C)C)O[C@@]1(O)C(C)(C[C@H](CC=C(C)C)[C@@]2(C)CCC=C(C)C)C3=O (some centres not stated) | -3.16 | -25.9 | 19 | 72.1 | 36.7 | –
17 | Oc1ccc(/C=C/c2cc(O)cc(O)c2)cc1 [RESVERATROL] | – | – | – | 72.6 | – | –
18 | CCC(C)C(=O)[C@]12C(=O)[C@](CC=C(C)C)(C[C@H](CC=C(C)C)[C@@]1(C)CCC=C(C)C)C(=O)C(CC=C(C)C)=C2O (some centres not stated) [ADHYPERFORIN] | – | – | – | – | – | IC50 [10]: 2 µM; IC50 [8]: 2 µM; IC50 [9]: 2 µM
19 | O=c1[nH]cc(F)c(=O)[nH]1 [FLUOROURACIL] | 70.6 | 70.4 | 68.3 | – | – | –
20 | CC(C)=CCC1=C2O[C@@H](C(C)(C)O)CC[C@]3(C)[C@@H](CC=C(C)C)C[C@](C)(C1=O)C(=O)[C@]23C(=O)C(C)C | 19.4 | -37.1 | 0.36 | – | 6.1 | –
21 | COC(=O)c1cc(OC)c2c(c1-c1c(CO)cc(OC)c3c1OCO3)OCO2 [BICYCLOL] | – | – | – | – | 19.5 | –
22 | CC(C)=CCC[C@]1(C)C[C@H](CC=C(C)C)[C@](C)(O)C(=O)[C@H]1C(=O)C(C)C | 14.7 | -25.7 | 17.2 | – | – | –
23 | CC[C@H](C)C(=O)[C@@H]1C(=O)[C@@](C)(O)[C@@H](CC=C(C)C)C[C@@]1(C)CCC=C(C)C | 3.31 | -24.4 | -13.6 | – | 30.5 | –
